Assay results taken from ChEMBL document CHEMBL1141156, “Mapping antimalarial pharmacophores as a useful tool for the rapid discovery of drugs effective in vivo: design, construction, characterization, and pharmacology of metaquine” (2005).

Columns and labels:
[1] = Binding constant dissolved in DMSO against hematin receptor at pH 7.4 (HEPES Buffer) upon incubation at 30 degree C
How it was run: (§1)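 Hemin from 1.2 mM DMSO stock diluted to ~12 μM in 40% aqueous DMSO, 0.02 M HEPES, apparent pH 7.4–7.5 (monomeric hematin). Drug serial dilutions mixed with heme in microplate wells, 30 min incubation at the stated temperature, absorbance at 405 nm (Soret). Reference wells without heme subtract drug absorbance. Triplicate readings; log K by nonlinear least-squares fit, 1:1 heme–drug model.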

[2] = Dose (diphosphate) present in DMSO required to inhibit Plasmodium berghei N/13 infected mice (Mus musculus) administered subcutaneously 3-4 hr after infection on day 1 and then twice daily on days 2 and 3; assay type: functional; conditions: sc, read-out: ID50 (the source's name)
How it was run: (§2)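 MF1 mice inoculated iv with 2×10^7 P. berghei N/13 parasitized erythrocytes. Drug given sc as five injections over 72 h in olive oil/DMSO (96:4) or saline/DMSO (96:4). Parasitemia read at 72 h on Leishman-stained tail blood smears, 4–8 mice per dose, 2–8 dose levels. ID50 is the dose giving 50% inhibition versus concurrent vehicle-treated mice.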

[3] = Binding constant dissolved in DMSO against hematin receptor at pH 7.4 (HEPES Buffer) upon incubation at 37 degree C; how it was run: as §1
[4] = Binding constant dissolved in DMSO against hematin receptor at pH 7.4 (HEPES Buffer) upon incubation at 42 degree C; how it was run: as §1
Plasmodium falciparum = assay: In vitro inhibition of Plasmodium falciparum K1; assay type: functional
How it was run: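 Synchronized, mostly ring-stage P. falciparum K1 at 1.0% parasitemia in RPMI 1640 with 25 mM HEPES pH 7.4 and 32 mM NaHCO3. Drug from DMSO stock, final DMSO ≤0.01%. Culture 24 h at 37 °C under 17% O2/3% CO2/80% N2, then 18–24 h with [3H]hypoxanthine. Incorporation counted by scintillation after filter harvest; IC50 reported.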

[5] = Dose (dihydrochloride) present in DMSO required to inhibit Plasmodium berghei N/13 infected mice (Mus musculus) administered subcutaneously; assay type: functional; conditions: sc, read-out: ID50 (the source's name); how it was run: as §2
Plasmodium berghei = assay: In vivo 50% inhibition of parasitaemia in Plasmodium berghei infected mice (Mus musculus) by oral dose; assay type: functional; conditions: read-out: ID50 (the source's name)
How it was run: (§3)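 P. berghei-infected MF1 mice (2×10^7 parasitized erythrocytes iv). Drug in Water for Injections BP/DMSO (98:2) at 65 and 199 μM in drinking water, ad libitum; daily volume drunk measured to calculate dose. Parasitemia on Leishman-stained tail smears at 72 h, 4–8 mice per group. ID50 is 50% inhibition versus vehicle-treated mice.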

[6] = Dose (dihydrochloride) present in DMSO required to inhibit Plasmodium berghei NY infected mice (Mus musculus) administered intraperitoneally; assay type: functional; conditions: ip, read-out: ID50 (the source's name)
How it was run: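 MF1 mice infected iv with 2×10^7 P. berghei NY parasitized erythrocytes. Dosing ip, five injections over 72 h, in Water for Injections BP/DMSO (96:4). Parasitemia counted on Leishman-stained tail smears at 72 h, groups of 4–8 mice. ID50 derived from 2–8 dose levels relative to vehicle-treated controls.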

[7] = Dose of the compound (hydrochloride) required to inhibit Plasmodium berghei Plasmodium berghei N/13 parasitemia by 50%; assay type: functional; conditions: read-out: ID50 (the source's name); how it was run: as §3
[8] = Dose present in DMSO required to inhibit Plasmodium berghei N/13 infected mice (Mus musculus) administered subcutaneously 3-4 hr after infection on day 1 and then twice daily on days 2 and 3; assay type: functional; conditions: sc, read-out: ID50 (the source's name); how it was run: as §2
[9] = Binding constant dissolved in DMSO against hematin receptor at pH 7.4 (HEPES Buffer) upon incubation at 23 degree C; how it was run: as §1

Log K [1]	Log K [3]	Log K [4]	IC50 (Plasmodium falciparum)	Log K [9]	Compound	ED50 [2]	ED50 [5]	ED50 (Plasmodium berghei)	ED50 [6]	ED50 [7]	ED50 [8]
5.4	5.4	5.3	230 nM	–	CCN(CC)CCCC(C)Nc1ccnc2cc(Cl)ccc12 (stereo not given) [CHLOROQUINE]	8.3 µmol/kg	–	–	–	–	–
5.4	5.1	5.8	170 nM	6.1	Clc1ccc2c(Nc3cccc(Nc4ccnc5cc(Cl)ccc45)c3)ccnc2c1 [METAQUINE]	–	2.9 µmol/kg	25 µmol/kg	3.2 µmol/kg	2.4 µmol/kg	1.5 µmol/kg
